Reference: the array DNA melting data of Ke et al. (doi:10.1101/2024.01.08.574731)

Legend:
[1] = folding enthalpy; higher = less favourable; fluorescence melt of hairpins on a sequencing array, two-state fit; settings: sodium 0.088 M
Summary of the method: (§1)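 Hairpins were imaged by Cy3 fluorescence on a sequenced MiSeq flow cell with annealed Cy3 and quencher oligos, in 50 mM Na-HEPES pH 8.0, 25 mM NaCl, in 2.5 °C steps up to 60 °C. Bootstrapped two-state fits of normalised signals gave melting temperature and folding enthalpy. Four replicates were combined by inverse variance, and fitted temperatures were raised by 9.35 °C to match UV melts.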

[2] = melting temperature; fluorescence melt of hairpins on a sequencing array, two-state fit, raised by 9.35 °C to match UV melts; settings: sodium 0.088 M
Summary of the method: as §1

Sequence | folding enthalpy [1] | Tm [2]
GTAGGTCGAAAGACTAC (((.(((....)))))) | -73.6 kJ/mol | 43.3 °C
GTAGGTCGAAAGACTTAC (((.(((....))).))) | -114 kJ/mol | 47.9 °C
GTAGTAGCGAAAGCTTAC (((..(((....)))))) | -47.2 kJ/mol | 30.5 °C
GTAGTAGGAAACTACCAC ((.((((....)))).)) | -71.8 kJ/mol | 32.2 °C
GTAGTCACGAAAGTGTAC (((..(((....)))))) | -50.2 kJ/mol | 30.5 °C
GTAGTCCGAAAGGATTAC (((.(((....))).))) | -144 kJ/mol | 49.4 °C
GTAGTCGAAAGACATTAC ((((((....)))..))) | -39.1 kJ/mol | 23.5 °C
GTAGTCGAAAGACTATAC ((((((....)))..))) | -55.1 kJ/mol | 42 °C
GTAGTCGGAAACGACTGC (.(((((....))))).) | -121 kJ/mol | 53.7 °C
GTAGTGACGAAAGTCTAC (((..(((....)))))) | -66.5 kJ/mol | 29.7 °C
GTAGTGCGAAAGCATTAC (((.(((....))).))) | -107 kJ/mol | 51 °C
GTAGTGGAAACACTAC ((((((....)))))) | -192 kJ/mol | 53.4 °C
GTAGTGGGAAACCATTAC (((.(((....))).))) | -134 kJ/mol | 38.1 °C
GTAGTGGGAAACCGCTAC ((((.((....)).)))) | -204 kJ/mol | 51.5 °C
GTAGTTACGAAAGTATAC (((..(((....)))))) | -43.1 kJ/mol | 23.9 °C
GTAGTTCGAAAGAAATAC (((.(((....))).))) | -122 kJ/mol | 42.2 °C
GTAGTTCGAAAGAATTAC (((.(((....))).))) | -112 kJ/mol | 42.4 °C
GTATAAGAAATTATAC ((((((....)))))) | -60.5 kJ/mol | 29.6 °C
GTATAAGCGAAAGCTTAC (((..(((....)))))) | -37.8 kJ/mol | 33.8 °C
GTATAAGGAAACTTATAC (((((((....))))))) | -129 kJ/mol | 46 °C
GTATACCCGAAAGGGTAC (((..(((....)))))) | -36.9 kJ/mol | 32.4 °C
GTATACGAAAGTACTTAC ((((((....)))..))) | -56.4 kJ/mol | 31.5 °C
GTATACGAAAGTAGTAC ((((((....))).))) | -48.7 kJ/mol | 29.6 °C

Sequence | folding enthalpy [1] | Tm [2]
GTATAGAAATATAC (((((....))))) | -33.2 kJ/mol | 23.1 °C
GTATAGACGAAAGTCTAC (((..(((....)))))) | -43.8 kJ/mol | 33.5 °C
GTATAGGAAACTATAC ((((((....)))))) | -108 kJ/mol | 41.5 °C
GTATAGGCGAAAGCCTAC (((..(((....)))))) | -34 kJ/mol | 31.8 °C
GTATATCCGAAAGGATAC (((..(((....)))))) | -52 kJ/mol | 34.7 °C
GTATATCGAAAGATGTAC (((.(((....))).))) | -133 kJ/mol | 44.5 °C
GTATATCGAAAGATTTAC (((.(((....))).))) | -91.3 kJ/mol | 36.4 °C
GTATATGGAAACGTATAC (((((.(....).))))) | -102 kJ/mol | 35.2 °C
GTATCACCGAAAGGTTAC (((..(((....)))))) | -34.6 kJ/mol | 25.8 °C
GTATCAGGAAACTGGTAC (((.(((....))).))) | -123 kJ/mol | 43.5 °C
GTATCCCGAAAGGGCTAC (((.(((....))).))) | -94.2 kJ/mol | 41.3 °C
GTATCCCGAAAGGGTTAC (((.(((....))).))) | -87.9 kJ/mol | 47.4 °C
GTATCCGAAAGGAACTAC ((((((....)))..))) | -59.9 kJ/mol | 33.4 °C
GTATCCGAAAGGAGCTAC ((((((....)))..))) | -52.8 kJ/mol | 31.8 °C
GTATCCGAAAGGATCTAC ((((((....)))..))) | -57.3 kJ/mol | 39.1 °C
GTATCGAAAGATAC (((((....))))) | -105 kJ/mol | 52.7 °C
GTATCGCGAAAGCGGTAC (((.(((....))).))) | -122 kJ/mol | 56.5 °C
GTATCGGGAAACCGGTAC (((.(((....))).))) | -134 kJ/mol | 48.9 °C
GTATCTCCGAAAGGATAC (((..(((....)))))) | -82.2 kJ/mol | 30.7 °C
GTATCTCGAAAGAGGTAC (((.(((....))).))) | -144 kJ/mol | 48.7 °C
GTATCTCGAAAGAGTTAC (((.(((....))).))) | -111 kJ/mol | 36.4 °C
GTATCTGAAAAGATAC ((((((....)))))) | -139 kJ/mol | 49.2 °C
GTATGACCGAAAGGTTAC (((..(((....)))))) | -43.3 kJ/mol | 30.5 °C

Sequence | folding enthalpy [1] | Tm [2]
GTATGAGGAAACTCGTAC (((.(((....))).))) | -140 kJ/mol | 44 °C
GTATGCCGAAAGGCTAC (((.(((....)))))) | -54.7 kJ/mol | 48.3 °C
GTATGCGAAAGCAATAC ((((((....))).))) | -85 kJ/mol | 49.4 °C
GTATGCGAAAGCAATTAC ((((((....)))..))) | -44.6 kJ/mol | 28.2 °C
GTATGCGAAAGCAGCTAC ((((((....)))..))) | -56.1 kJ/mol | 32.8 °C
GTATGCGGAAACACATAC (((((.(....).))))) | -137 kJ/mol | 39.8 °C
GTATGCGGAAACGCATGC (.(((((....))))).) | -88.8 kJ/mol | 55.5 °C
GTATGCGGAAACGTATGC (.((.((....)).)).) | -75.5 kJ/mol | 32.2 °C
GTATGGACGAAAGTCTAC (((..(((....)))))) | -45.5 kJ/mol | 29.2 °C
GTATGGCGAAAGCCGTAC (((.(((....))).))) | -108 kJ/mol | 56.9 °C
GTATGGGAAACCATAC ((((((....)))))) | -154 kJ/mol | 50.8 °C
GTATGGGGAAACCCATAC (((((((....))))))) | -140 kJ/mol | 59 °C
GTATGTCGAAAGACGTAC (((.(((....))).))) | -104 kJ/mol | 52.8 °C
GTATGTCGAAAGACTTAC (((.(((....))).))) | -105 kJ/mol | 45.5 °C
GTATGTGGAAACACGTAC (((.(((....))).))) | -123 kJ/mol | 47.1 °C
GTATTACGAAAGTATAC (((.(((....)))))) | -75.5 kJ/mol | 32.5 °C
GTATTAGGAAACCAATAC (((((.(....).))))) | -59.2 kJ/mol | 25.9 °C
GTATTCGAAAGAAGTAC ((((((....))).))) | -37 kJ/mol | 24.9 °C
GTATTCGCGAAAGCGTAC (((..(((....)))))) | -33.5 kJ/mol | 23.4 °C
GTATTGGAAACAATAC ((((((....)))))) | -112 kJ/mol | 46.5 °C
GTATTGGGAAACCAATGC (.(((((....))))).) | -113 kJ/mol | 44.3 °C
GTATTGGGAAACCAGTAC (((.(((....))).))) | -114 kJ/mol | 40 °C
